In ChEMBL document CHEMBL4270609, “Purple acid phosphatase inhibitors as leads for osteoporosis chemotherapeutics” (Eur J Med Chem, 2018):
Calls of active or inactive are those of the source. No cut-off for these calls is given here.

How the values were obtained:
[1] = biological target: T1, Tartrate-resistant acid phosphatase type 5 (Sus scrofa) (UniProt P09889); assay: Inhibition of pig purple acid phosphatase Fe(3)Fe(2) state assessed as enzyme-inhibitor complex at 100 uM using pNPP as substrate by UV/Vis spectrophotometric method
T1 sequence (whole entry): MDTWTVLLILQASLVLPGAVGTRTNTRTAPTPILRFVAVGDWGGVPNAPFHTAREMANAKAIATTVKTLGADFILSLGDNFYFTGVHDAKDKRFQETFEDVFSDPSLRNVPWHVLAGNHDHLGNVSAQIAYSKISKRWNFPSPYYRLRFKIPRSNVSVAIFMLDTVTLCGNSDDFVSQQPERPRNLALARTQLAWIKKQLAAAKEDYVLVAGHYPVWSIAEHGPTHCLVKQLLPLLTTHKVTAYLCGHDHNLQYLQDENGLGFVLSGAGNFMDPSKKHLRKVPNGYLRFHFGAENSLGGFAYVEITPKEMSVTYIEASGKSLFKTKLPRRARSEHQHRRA
In short: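 Used 5 mM pNPP substrate and 12 nM enzyme in 0.1 M acetate pH 4.9 with 25% DMSO at 25 °C. p-Nitrophenol formation was followed at 405 nm; result expressed as percentage inhibition.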

[2] = biological target: T1, Tartrate-resistant acid phosphatase type 5 (Sus scrofa); assay: Competitive inhibition of pig purple acid phosphatase Fe(3)Fe(2) state assessed as enzyme-inhibitor complex using pNPP as substrate by UV/Vis spectrophotometric method
In short: (§1)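 Pig PAP was from sow uterine fluid and pre-reduced to Fe(III)Fe(II) with 0.77 mM β-mercaptoethanol (10 min, 37 °C); rkbPAP was purified from red kidney beans. Assays ran at 25 °C, pH 4.9 (0.1 M acetate, 25% DMSO) with 12 nM enzyme, pNPP 1–12.5 mM and inhibitor 50–300 μM. p-Nitrophenol was read at 405 nm. Kic and Kiuc came from non-linear fit to the general inhibition equation.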

[3] = biological target: T2, Fe(3+)-Zn(2+) purple acid phosphatase (Phaseolus vulgaris) (UniProt P80366); assay: Competitive inhibition of red kidney bean purple acid phosphatase Fe(3)Fe(2) state assessed as enzyme-inhibitor complex using pNPP as substrate by UV/Vis spectrophotometric method; in short: as §1
T2 sequence (whole entry): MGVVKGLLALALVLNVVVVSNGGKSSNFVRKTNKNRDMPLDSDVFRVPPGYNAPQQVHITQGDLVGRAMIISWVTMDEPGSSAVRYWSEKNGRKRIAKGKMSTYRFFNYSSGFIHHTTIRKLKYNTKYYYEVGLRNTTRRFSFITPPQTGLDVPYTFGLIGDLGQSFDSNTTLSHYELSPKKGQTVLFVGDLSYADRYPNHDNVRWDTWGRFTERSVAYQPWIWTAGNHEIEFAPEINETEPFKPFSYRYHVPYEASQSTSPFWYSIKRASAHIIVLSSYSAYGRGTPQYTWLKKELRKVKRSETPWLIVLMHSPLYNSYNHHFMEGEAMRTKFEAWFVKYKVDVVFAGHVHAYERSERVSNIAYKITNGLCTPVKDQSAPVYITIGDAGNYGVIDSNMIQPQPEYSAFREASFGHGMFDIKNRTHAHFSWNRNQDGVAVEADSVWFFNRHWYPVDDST

[4] = biological target: T1, Tartrate-resistant acid phosphatase type 5 (Sus scrofa); assay: Uncompetitive inhibition of pig purple acid phosphatase Fe(3)Fe(2) state assessed as enzyme-substrate-inhibitor complex using pNPP as substrate by UV/Vis spectrophotometric method; in short: as §1
[5] = biological target: T2, Fe(3+)-Zn(2+) purple acid phosphatase (Phaseolus vulgaris); assay: Uncompetitive inhibition of red kidney bean purple acid phosphatase Fe(3)Fe(2) state assessed as enzyme-substrate-inhibitor complex using pNPP as substrate by UV/Vis spectrophotometric method; in short: as §1

Row | inhibition [1] | Kic [2] [µM] | Kic [3] [µM] | Structure (SMILES) | further results
1 |  | 42 | 340 | Cc1ccc(-c2nc(C(=O)O)cs2)cc1 | 
2 |  | 630 | 920 | O=C(O)c1csc(-c2ccccc2Cl)n1 | Kiuc [4]: 350 µM
3 | inactive |  |  | Cc1ccc(C2N[C@H](C(=O)O)CS2)cc1 (some centres not stated) | 
4 |  | 49 | 530 | O=C(O)c1csc(-c2ccc(Cl)cc2)n1 | 
5 | inactive |  |  | COc1ccc(C2N[C@H](C(=O)O)CS2)cc1 (some centres not stated) | 
6 |  | 120 | 400 | COc1ccc(-c2nc(C(=O)O)cs2)cc1 | Kiuc [5]: 770 µM
7 |  | 190 |  | O=C(O)c1csc(-c2ccccc2)n1 | 
8 |  | 33 | 185 | O=C(O)c1csc(-c2cccc3ccccc23)n1 | Kiuc [4]: 110 µM

Continued, compound first:

Row | Structure (SMILES) | inhibition [1] | Kic [2] [µM] | Kic [3] [µM] | further results
9 | O=C(O)[C@@H]1CSC(c2cccc3ccccc23)N1 (some centres not stated) | inactive |  |  | 
10 | O=C(O)[C@@H]1CSC(c2ccc(O)cc2)N1 (some centres not stated) | inactive |  |  | 
11 | O=C(O)[C@@H]1CSC(c2ccccc2)N1 (some centres not stated) | inactive |  |  | 
12 | O=C(O)[C@@H]1CSC(c2c(O)ccc3ccccc23)N1 (some centres not stated) | inactive |  |  | 
13 | O=C(O)[C@@H]1CSC(c2ccco2)N1 (some centres not stated) | inactive |  |  | 
14 | O=C(O)[C@@H]1CSC(c2ccccc2O)N1 (some centres not stated) | inactive |  |  | 
